In ChEMBL document CHEMBL4346679, “N, N', N″-trisubstituted guanidines: Synthesis, characterization and evaluation of their leishmanicidal activity” (Eur J Med Chem, 2019):
pIC50: −log10 of the molar value. The source made the active and inactive calls. The calls are words filed in the database; no cut-off is given here.

Key:
Leishmania amazonensis [1] = test: Antileishmanial activity against promastigote stage of Leishmania amazonensis MPRO/BR/1972/M1841-LV-79 assessed as parasite growth inhibition after 72 hrs by MTT assay; format: functional, organism-based; details: MPRO/BR/1972/M1841-LV-79, 72 h
Procedure, shortened: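 Promastigotes at 1 × 10^7/mL in LIT + 10% FBS were exposed 72 h at 28 °C to ten concentrations, 0.5–100 µM (final DMSO 0.1%). Viability was read by MTT, with formazan dissolved in SDS-HCl and absorbance at 570 nm. Run in triplicate; IC50 from nonlinear regression.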

Leishmania amazonensis [2] = test: Antileishmanial activity against Leishmania amazonensis MPRO/BR/1972/M1841-LV-79 amastigotes infected in mouse peritoneal macrophages assessed as parasite growth inhibition after 24 hrs by Giemsa staining-based microscopic method; format: functional, organism-based; details: MPRO/BR/1972/M1841-LV-79, 24 h
Procedure, shortened: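 Peritoneal macrophages (3 × 10^5/well on coverslips, RPMI 1640 + 10% FBS) adhered 4 h at 37 °C, 5% CO2, then infected with stationary-phase promastigotes at 5:1 for 4 h. After washing, cells were cultured 18 h, then treated 24 h with compounds or reference drugs. Cells were methanol-fixed and Giemsa-stained. Infection index = % infected macrophages × mean amastigotes per infected cell. IC50 was fitted by regression.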

[3] = Cytotoxicity against mouse peritoneal macrophages assessed as decrease in cell viability after 24 hrs by MTT assay; format: cell-based, Peritoneal macrophage
Procedure, shortened: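 Peritoneal macrophages (1 × 10^5/well) in RPMI 1640 with 10% FBS, 25 mM HEPES and 2 mM L-glutamine were pre-incubated 4 h. They were then exposed to compounds for 24 h at 37 °C, 5% CO2. Viability was read by MTT; CC50 determined.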

[4] = Safety index, ratio of CC50 for mouse peritoneal macrophage to IC50 for promastigote stage of Leishmania amazonensis MPRO/BR/1972/M1841-LV-79; format: toxicity; details: read-out: Ratio CC50/IC50
[5] = Safety index, ratio of CC50 for mouse peritoneal macrophages to IC50 for Leishmania amazonensis MPRO/BR/1972/M1841-LV-79 amastigotes infected in mouse peritoneal macrophages; format: toxicity; details: read-out: Ratio CC50/IC50
Leishmania amazonensis [6] = test: Antileishmanial activity against promastigote stage of Leishmania amazonensis MPRO/BR/1972/M1841-LV-79 infected in Balb/c mouse assessed as reduction in parasitic load at 2 mg/kg, ip administered once daily for 15 days by limiting dilution method relative to control; format: functional; set-up: scale not given: the % may be the effect or the level left
Procedure, shortened: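 Footpad-infected female BALB/c mice (1 × 10^7 parasites/mL promastigotes; 5 per group) were treated from six weeks post-infection. Dosing was daily ip for 15 days: 0.13 or 0.25 mg/kg/day (PBS, 0.1% DMSO), AmpB 2 mg/kg/day, or PBS vehicle. Skin-lesion parasite burden was quantified after treatment by limiting dilution and compared with untreated infected mice. Data are mean ± SD.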

Leishmania amazonensis [7] = test: Antileishmanial activity against Leishmania amazonensis MPRO/BR/1972/M1841-LV-79 amastigotes infected in mouse peritoneal macrophages assessed as reduction in number of intracellular amastigotes at 25 uM after 72 hrs by Giemsa staining-based microscopic method relative to control; format: functional; set-up: scale not given: the % may be the effect or the level left
Procedure, shortened: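 Infected peritoneal macrophages were treated with 25 µM of each compound, pentamidine or AmpB for 72 h. The infection index (% infected macrophages × amastigotes per infected macrophage) was compared with untreated infected cells. Data are given as mean ± SD.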

Leishmania amazonensis [8] = test: Antileishmanial activity against promastigote stage of Leishmania amazonensis MPRO/BR/1972/M1841-LV-79 infected in Balb/c mouse assessed as reduction in volume of foot lesions at 2 mg/kg, ip administered once daily for 15 days measured every 5 days during compound dosing by caliper method; format: functional, organism-based
Procedure, shortened: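 Infected BALB/c mice (5 per group) were dosed daily ip for 15 days, starting six weeks after footpad inoculation: 0.13 or 0.25 mg/kg/day, AmpB 2 mg/kg/day, or PBS. Foot lesion thickness was measured with a dial caliper every 5 days.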

[9] = Toxicity in Balb/c mouse infected with promastigote stage of Leishmania amazonensis MPRO/BR/1972/M1841-LV-79 assessed as change in body weight at 2 mg/kg, ip administered once daily for 15 days measured during compound dosing; format: organism-based; details: in vivo, 360 h
Leishmania amazonensis [10] = test: Antileishmanial activity against promastigote stage of Leishmania amazonensis MPRO/BR/1972/M1841-LV-79 infected in Balb/c mouse assessed as increase in plasma bilirubin level at 2 mg/kg, ip administered once daily for 15 days measured during compound dosing; format: functional, organism-based
[11] = Renal toxicity in Balb/c mouse infected with promastigote stage of Leishmania amazonensis MPRO/BR/1972/M1841-LV-79 assessed as change in plasma creatinine level at 2 mg/kg, ip administered once daily for 15 days measured post-last dose; format: organism-based; details: in vivo, 360 h
Procedure, shortened: (§1)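 Female BALB/c mice (4 weeks old, 5 per group) were infected in the left hind footpad with 1 × 10^7 parasites/mL of infective promastigotes. After six weeks they received daily ip doses for 15 days: 0.13 or 0.25 mg/kg/day (from DMSO stock in PBS, 0.1% DMSO), AmpB 2 mg/kg/day in sterile water, or PBS. Controls were untreated infected and uninfected mice. At end of treatment, plasma bilirubin, AST, ALT, ALP, urea and creatinine were measured with commercial kits.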

[12] = Renal toxicity in Balb/c mouse infected with promastigote stage of Leishmania amazonensis MPRO/BR/1972/M1841-LV-79 assessed as change in plasma urea level at 2 mg/kg, ip administered once daily for 15 days measured post-last dose; format: organism-based; details: in vivo, 360 h; procedure, shortened: as §1
Leishmania amazonensis [13] = test: Antileishmanial activity against promastigote stage of Leishmania amazonensis MPRO/BR/1972/M1841-LV-79 infected in Balb/c mouse assessed as decrease in plasma alkaline phosphatase level at 2 mg/kg, ip administered once daily for 15 days measured post-last dose; format: organism-based; details: in vivo, 360 h; procedure, shortened: as §1
Leishmania amazonensis [14] = test: Antileishmanial activity against promastigote stage of Leishmania amazonensis MPRO/BR/1972/M1841-LV-79 infected in Balb/c mouse assessed as decrease in plasma aspartate aminotransferase level at 2 mg/kg, ip administered once daily for 15 days measured post-last dose; format: functional, organism-based; procedure, shortened: as §1
Leishmania amazonensis [15] = test: Antileishmanial activity against promastigote stage of Leishmania amazonensis MPRO/BR/1972/M1841-LV-79 infected in Balb/c mouse assessed as decrease in plasma alanine aminotransferase level at 2 mg/kg, ip administered once daily for 15 days measured post-last dose; format: functional, organism-based; procedure, shortened: as §1

Compound: C[C@@H]1[C@H](O)[C@@H](C)/C=C/C=C/C=C/C=C/C=C/C=C/C=C/[C@H](O[C@@H]2O[C@H](C)[C@@H](O)[C@H](N)[C@@H]2O)C[C@@H]2O[C@](O)(C[C@@H](O)C[C@@H](O)[C@H](O)CC[C@@H](O)C[C@@H](O)CC(=O)O[C@H]1C)C[C@H](O)[C@H]2C(=O)O [AMPHOTERICIN B]
- pIC50 (Leishmania amazonensis [1]): 5.49
- pIC50 (Leishmania amazonensis [2]): 5.31
- CC50 at 24 h [3]: 23.1 µM
- selectivity ratio [4]: 7.2
- selectivity ratio [5]: 4.7
- Activity (Leishmania amazonensis [6]): 41%
- Activity (Leishmania amazonensis [7]): 84%
- Activity (Leishmania amazonensis [8]): Active
- Activity [9]: Non-Toxic
- Activity (Leishmania amazonensis [10]): Active
- Activity [11]: Non-Toxic
- Activity [12]: Non-Toxic
- Activity (Leishmania amazonensis [13]): Active
- Activity (Leishmania amazonensis [14]): Active
- Activity (Leishmania amazonensis [15]): Active
